Assay results: ChEMBL document CHEMBL1275484, “Rifampin and rifaximin resistance in clinical isolates of Clostridium difficile” (Antimicrob Agents Chemother, 2008)
Converted amounts (≈) assume the structure as drawn.

Legend:
Format in all cases: functional
[1] = test system: Clostridioides difficile; test: Antimicrobial activity against Clostridium difficile isolate 9 by Etest
Summary of the method: (§1)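 Rifampin MIC by Etest on brucella blood agar, run per the strip manufacturer's instructions, against clinical isolates typed by HindIII REA.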

[2] = test system: Clostridioides difficile; test: Antimicrobial activity against Clostridium difficile isolate 11 by agar dilution method
Summary of the method: (§2)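 MIC by CLSI reference agar dilution for anaerobes, with endpoints read per M11-A7 and C. difficile […] as control. Rifaximin was dissolved in methanol, diluted in 0.1 M phosphate buffer pH 7.4 plus 0.45% SDS, and tested at 0.0009–256 μg/ml. Rifampin was dissolved in methanol, diluted in water, and tested at 0.00001–256 μg/ml.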

[3] = test system: Clostridioides difficile; test: Antimicrobial activity against rifaximin-resistant Clostridium difficile isolate 17 expressing RpoB H502N and I548M mutants by Etest
Summary of the method: (§3)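 Rifampin Etest on clinical C. difficile isolates typed by HindIII REA, run per the strip manufacturer's instructions on brucella blood agar, with the MIC read from the strip.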

[4] = test system: Clostridioides difficile; test: Antimicrobial activity against Clostridium difficile isolate 10 by Etest
Summary of the method: (§4)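 Rifampin MIC by Etest strip on brucella blood agar, run per the strip maker's instructions. Isolates were HindIII REA-typed clinical C. difficile.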

[5] = test system: Clostridioides difficile; test: Antimicrobial activity against Clostridium difficile isolate 62 by Etest
Summary of the method: (§5)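 Rifampin Etest strips were run on brucella blood agar following the manufacturer's instructions to give an MIC. Clinical isolates were typed by HindIII REA.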

[6] = test system: Clostridioides difficile; test: Antimicrobial activity against Clostridium difficile isolate 30 by agar dilution method; summary of the method: as §2
[7] = test system: Clostridioides difficile; test: Antimicrobial activity against Clostridium difficile isolate 48 by Etest; summary of the method: as §5
[8] = test system: Clostridioides difficile; test: Antimicrobial activity against Clostridium difficile isolate 31 by Etest; summary of the method: as §4
[9] = test system: Clostridioides difficile; test: Antimicrobial activity against Clostridium difficile isolate 77 by agar dilution method
Summary of the method: (§6)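 CLSI reference agar dilution for anaerobes, with endpoints read per guideline M11-A7. Rifaximin was dissolved in methanol, diluted in 0.1 M phosphate buffer pH 7.4 with 0.45% SDS, and tested at 0.0009–256 μg/ml. Rifampin was dissolved in methanol, diluted in water, and tested at 0.00001–256 μg/ml. Control strain: C. difficile ATCC […]. Isolates were typed by HindIII REA.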

[10] = test system: Clostridioides difficile; test: Antimicrobial activity against Clostridium difficile isolate 36 by agar dilution method; summary of the method: as §2
[11] = test system: Clostridioides difficile; test: Antimicrobial activity against Clostridium difficile isolate 37 by agar dilution method; summary of the method: as §2
[12] = test system: Clostridioides difficile; test: Antimicrobial activity against Clostridium difficile isolate 27 by agar dilution method; summary of the method: as §2
[13] = test system: Clostridioides difficile; test: Antimicrobial activity against rifaximin-resistant Clostridium difficile isolate 64 expressing RpoB H502R mutant by agar dilution method
Summary of the method: (§7)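 MICs were found by the CLSI reference agar dilution method for anaerobes, with endpoints read per M11-A7 and C. difficile […] as control. Rifaximin was dissolved in methanol, diluted in 0.1 M phosphate buffer pH 7.4 with 0.45% SDS, and tested at 0.0009–256 μg/ml. Rifampin was dissolved in methanol, diluted in water, and tested at 0.00001–256 μg/ml.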

[14] = test system: Clostridioides difficile; test: Antimicrobial activity against Clostridium difficile isolate 37 by Etest; summary of the method: as §4
[15] = test system: Clostridioides difficile; test: Antimicrobial activity against Clostridium difficile isolate 42 by agar dilution method
Summary of the method: (§8)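 CLSI reference agar dilution method for anaerobes, with endpoints read per guideline M11-A7. Rifaximin was dissolved in methanol, diluted in 0.1 M phosphate buffer (pH 7.4) with 0.45% SDS, and tested at 0.0009–256 μg/ml. Rifampin was dissolved in methanol, diluted in water, and tested at 0.00001–256 μg/ml. C. difficile ATCC […] served as control. Isolates were typed by HindIII REA.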

[16] = test system: Clostridioides difficile; test: Antimicrobial activity against Clostridium difficile isolate 71 by agar dilution method; summary of the method: as §6
[17] = test system: Clostridioides difficile; test: Antimicrobial activity against Clostridium difficile isolate 78 by Etest; summary of the method: as §1
[18] = test system: Clostridioides difficile; test: Antimicrobial activity against Clostridium difficile isolate 45 by agar dilution method; summary of the method: as §8
[19] = test system: Clostridioides difficile; test: Antimicrobial activity against rifaximin-resistant Clostridium difficile isolate 21 expressing RpoB H502N and R505K mutants by agar dilution method; summary of the method: as §7
[20] = test system: Clostridioides difficile; test: Antimicrobial activity against rifaximin-resistant Clostridium difficile isolate 65 expressing RpoB H502N and R505K mutants by Etest; summary of the method: as §3
[21] = test system: Clostridioides difficile; test: Antimicrobial activity against rifaximin-resistant Clostridium difficile isolate 22 expressing RpoB H502N and R505K mutants by agar dilution method; summary of the method: as §7
[22] = test system: Clostridioides difficile; test: Antimicrobial activity against rifaximin-resistant Clostridium difficile isolate 68 expressing RpoB H502Y mutant by Etest; summary of the method: as §3
[23] = test system: Clostridioides difficile; test: Antimicrobial activity against Clostridium difficile isolate 40 by Etest; summary of the method: as §5
[24] = test system: Clostridioides difficile; test: Antimicrobial activity against Clostridium difficile isolate 80 by Etest; summary of the method: as §1
[25] = test system: Clostridioides difficile; test: Antimicrobial activity against Clostridium difficile isolate 44 by Etest; summary of the method: as §5
[26] = test system: Clostridioides difficile; test: Antimicrobial activity against Clostridium difficile isolate 52 by agar dilution method; summary of the method: as §8
[27] = test system: Clostridioides difficile; test: Antimicrobial activity against Clostridium difficile isolate 41 by agar dilution method; summary of the method: as §8
[28] = test system: Clostridioides difficile; test: Antimicrobial activity against Clostridium difficile isolate 76 by Etest; summary of the method: as §1
[29] = test system: Clostridioides difficile; test: Antimicrobial activity against rifaximin-resistant Clostridium difficile isolate 66 expressing RpoB D492N and R505K mutants by Etest; summary of the method: as §3
[30] = test system: Clostridioides difficile; test: Antimicrobial activity against Clostridium difficile isolate 5 by Etest; summary of the method: as §5
[31] = test system: Clostridioides difficile; test: Antimicrobial activity against rifaximin-resistant Clostridium difficile isolate 64 expressing RpoB H502R mutant by Etest; summary of the method: as §3
[32] = test system: Clostridioides difficile; test: Antimicrobial activity against Clostridium difficile isolate 44 by agar dilution method; summary of the method: as §8
[33] = test system: Clostridioides difficile; test: Antimicrobial activity against Clostridium difficile isolate 14 by agar dilution method; summary of the method: as §2
[34] = test system: Clostridioides difficile; test: Antimicrobial activity against Clostridium difficile isolate 27 by Etest; summary of the method: as §4
[35] = test system: Clostridioides difficile; test: Antimicrobial activity against Clostridium difficile isolate 13 by agar dilution method; summary of the method: as §2
[36] = test system: Clostridioides difficile; test: Antimicrobial activity against Clostridium difficile isolate 63 by Etest; summary of the method: as §1
[37] = test system: Clostridioides difficile; test: Antimicrobial activity against Clostridium difficile isolate 48 by agar dilution method; summary of the method: as §8
[38] = test system: Clostridioides difficile; test: Antimicrobial activity against Clostridium difficile isolate 72 by agar dilution method; summary of the method: as §6
[39] = test system: Clostridioides difficile; test: Antimicrobial activity against Clostridium difficile isolate 34 by Etest; summary of the method: as §4
[40] = test system: Clostridioides difficile; test: Antimicrobial activity against Clostridium difficile isolate 2 by Etest; summary of the method: as §4
[41] = test system: Clostridioides difficile; test: Antimicrobial activity against rifaximin-resistant Clostridium difficile isolate 67 expressing RpoB H502N and R505K mutants by agar dilution method; summary of the method: as §7
[42] = test system: Clostridioides difficile; test: Antimicrobial activity against Clostridium difficile isolate 19 by agar dilution method; summary of the method: as §2
[43] = test system: Clostridioides difficile; test: Antimicrobial activity against Clostridium difficile isolate 7 by agar dilution method; summary of the method: as §6
[44] = test system: Clostridioides difficile; test: Antimicrobial activity against Clostridium difficile isolate 2 by agar dilution method; summary of the method: as §2
[45] = test system: Clostridioides difficile; test: Antimicrobial activity against Clostridium difficile isolate 1 by agar dilution method; summary of the method: as §2
[46] = test system: Clostridioides difficile; test: Antimicrobial activity against Clostridium difficile isolate 78 by agar dilution method; summary of the method: as §6
[47] = test system: Clostridioides difficile; test: Antimicrobial activity against rifaximin-resistant Clostridium difficile isolate 4 expressing RpoB S488T and R505K mutants by agar dilution method; summary of the method: as §7
[48] = test system: Clostridioides difficile; test: Antimicrobial activity against Clostridium difficile isolate 29 by agar dilution method; summary of the method: as §2
[49] = test system: Clostridioides difficile; test: Antimicrobial activity against Clostridium difficile isolate 80 by agar dilution method; summary of the method: as §6

Compound: CO[C@H]1/C=C/O[C@@]2(C)Oc3c(C)c(O)c4c(O)c(c(/C=N/N5CCN(C)CC5)c(O)c4c3C2=O)NC(=O)/C(C)=C\C=C\[C@H](C)[C@H](O)[C@@H](C)[C@@H](O)[C@@H](C)[C@H](OC(C)=O)[C@@H]1C [RIFAMPIN]
- MIC [1]: 3 ng/mL (≈ 3.65 nM)
- MIC [2]: 0.06 ng/mL (≈ 0.0729 nM)
- MIC [3]: > 32000 ng/mL
- MIC [4]: 16 ng/mL (≈ 19.4 nM)
- MIC [5]: < 2 ng/mL
- MIC [6]: 0.9 ng/mL (≈ 1.09 nM)
- MIC [7]: < 2 ng/mL
- MIC [8]: < 2 ng/mL
- MIC [9]: 0.06 ng/mL (≈ 0.0729 nM)
- MIC [10]: 0.9 ng/mL (≈ 1.09 nM)
- MIC [11]: 0.4 ng/mL (≈ 0.486 nM)
- MIC [12]: 0.4 ng/mL (≈ 0.486 nM)
- MIC [13]: > 256000 ng/mL
- MIC [14]: < 2 ng/mL
- MIC [15]: 0.9 ng/mL (≈ 1.09 nM)
- MIC [16]: 0.06 ng/mL (≈ 0.0729 nM)
- MIC [17]: < 2 ng/mL
- MIC [18]: 0.9 ng/mL (≈ 1.09 nM)
- MIC [19]: > 256000 ng/mL
- MIC [20]: > 32000 ng/mL
- MIC [21]: > 256000 ng/mL
- MIC [22]: > 32000 ng/mL
- MIC [23]: < 2 ng/mL
- MIC [24]: < 2 ng/mL
- MIC [25]: < 2 ng/mL
- MIC [26]: 1.9 ng/mL (≈ 2.31 nM)
- MIC [27]: 0.9 ng/mL (≈ 1.09 nM)
- MIC [28]: < 2 ng/mL
- MIC [29]: > 32000 ng/mL
- MIC [30]: < 2 ng/mL
- MIC [31]: > 32000 ng/mL
- MIC [32]: 0.9 ng/mL (≈ 1.09 nM)
- MIC [33]: 0.9 ng/mL (≈ 1.09 nM)
- MIC [34]: < 2 ng/mL
- MIC [35]: 0.09 ng/mL (≈ 0.109 nM)
- MIC [36]: < 2 ng/mL
- MIC [37]: 0.9 ng/mL (≈ 1.09 nM)
- MIC [38]: 0.06 ng/mL (≈ 0.0729 nM)
- MIC [39]: 4 ng/mL (≈ 4.86 nM)
- MIC [40]: < 2 ng/mL
- MIC [41]: > 256000 ng/mL
- MIC [42]: 0.9 ng/mL (≈ 1.09 nM)
- MIC [43]: 0.06 ng/mL (≈ 0.0729 nM)
- MIC [44]: 0.06 ng/mL (≈ 0.0729 nM)
- MIC [45]: 0.06 ng/mL (≈ 0.0729 nM)
- MIC [46]: 0.06 ng/mL (≈ 0.0729 nM)
- MIC [47]: > 256000 ng/mL
- MIC [48]: 0.9 ng/mL (≈ 1.09 nM)
- MIC [49]: 0.06 ng/mL (≈ 0.0729 nM)
